Sampled rows, rich in hits. Any-hit rate of the full collection: about 1.2%.
ASAP1 GAP inh: ASAP1 ArfGAP inhibition; Q9ULH1; inhibition, % at 16.5 µM; ASAP1-stimulated ARF1 GTP hydrolysis, GDP FP detection; 0.19% of 360,000 active; AID 624377; in the data active means inhibition above about 25%
Target sequence (Q9ULH1 325-724 limits assumed): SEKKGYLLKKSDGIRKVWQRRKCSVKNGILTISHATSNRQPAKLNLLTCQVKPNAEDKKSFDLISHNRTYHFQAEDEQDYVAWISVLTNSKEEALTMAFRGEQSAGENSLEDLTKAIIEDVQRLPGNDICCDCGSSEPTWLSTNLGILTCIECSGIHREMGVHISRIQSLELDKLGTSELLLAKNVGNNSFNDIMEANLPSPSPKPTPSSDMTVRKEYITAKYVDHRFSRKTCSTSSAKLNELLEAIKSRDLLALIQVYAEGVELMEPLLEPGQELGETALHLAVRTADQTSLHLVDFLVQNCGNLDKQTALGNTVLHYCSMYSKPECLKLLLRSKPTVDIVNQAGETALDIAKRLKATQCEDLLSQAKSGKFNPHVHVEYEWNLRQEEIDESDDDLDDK
ARFGAP1 inhibitor: rat ARFGAP1 inhibition. 0.26% of 360,000 active. inhibition, % at 16.5 µM. Arfgap1-stimulated ARF1 GTP hydrolysis, GDP FP detection. AID 651572. Q62848;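 active means inhibition above a per-plate limit, mean inhibition of low control wells plus 3 SD, cut at about 25% in these data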
Target sequence (Q62848 1-136 limits assumed): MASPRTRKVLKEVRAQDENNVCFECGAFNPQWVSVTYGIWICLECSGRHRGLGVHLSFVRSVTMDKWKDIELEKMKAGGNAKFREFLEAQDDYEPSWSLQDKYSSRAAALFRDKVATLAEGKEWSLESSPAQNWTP
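System: truncated rat Arfgap1 GAP domain / Medium: HEPES-based buffer, pH 7.5 / Also added: N-terminally truncated human ARF1-GTP substrate / Incubation: enzyme reaction 120 min at 25 °C after 20 min preincubation / Measured by: FP of antibody-bound GDP Alexa 633 tracer, ex 620/em 688 nm / Replicates: singlicate, each compound tested once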
PREPL inh: inhibitors of human prolyl oligopeptidase-like enzyme PREPL. inhibition, % at 5.96 µM. recombinant PREPL, fluorescence polarization activity-based probe. AID 2751. 0.68% of 320,000 active
IDE cell activ: boosts human insulin-degrading enzyme activity in HEK cells; FAbeta-B cleavage, fluorescence polarization; 0% vehicle, 100% cell-free pure enzyme wells; 0.073% of 340,000 active; P14735; activation, % at 5.96 µM;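 active means activation above the mean of all tested compounds plus 3 SD, set per screening campaign, cut at about 17% in these data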
IDE inh: inhibitors of human insulin-degrading enzyme in cells; 0.41% of 320,000 active; AID 434962; inhibition, % at 5.59 µM; HEK cells, FAbetaB cleavage, fluorescence polarization;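 active means percent inhibition above the average of all tested compounds plus 3 SD, set per screening campaign, cut at about 16% in these data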;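 further: IDE supplied by intact live HEK cells; FP after avidin binding of uncleaved biotin substrate so inhibition keeps polarization high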
PREPL inh cf: confirmation of human PREPL enzyme inhibitors; shares compounds with PREPL inh; recombinant PREPL, fluorescence polarization activity probe; inhibition, % at 5.96 µM; 67% of 2,000 active; AID 2803
Of the large screens only hits and unclear results are named; the others gave an inactive call (follow-up assays come after a bar, where shown). Unless noted, no stated cut-off is given here; in the data, active means inhibition above about 43%; inactive means the rest.

CCCCC[C@@H](O)c1cc2ccccc2c(=O)o1	none
COc1ccc(NC(=O)N2CCN(c3ccc([N+](=O)[O-])cc3)CC2)cc1OC	PREPL inh 46 | PREPL inh cf 56
C#CCOCCOCCOCCNc1nc(N2CCN(C(=O)CCCCCCCCCCNC(=O)[C@H]([C@@H](C)CC)n3cc(CCCCN=C(N)N)nn3)CC2)nc(N2CCN(C(=O)CCCCCCCCCCNC(=O)[C@H](CCCCN)n3cc(C)nn3)CC2)n1	PREPL inh 45 (no result: ASAP1 GAP inh, ARFGAP1 inhibitor, IDE cell activ) | PREPL inh cf 55
Cn1cccc2[nH]c(=O)nc1-2	none
C#CCOCCOCCOCCNc1nc(N2CCN(C(=O)CCCCCCCCCCNC(=O)[C@H]([C@@H](C)CC)n3cc(CCCCCN)nn3)CC2)nc(N2CCN(C(=O)CCCCCCCCCCNC(=O)[C@H](CCCCN)n3cc(CCCC(=O)O)nn3)CC2)n1	none (no result: ASAP1 GAP inh, ARFGAP1 inhibitor)
C#CCOCCOCCOCCNc1nc(N2CCN(C(=O)CCCCCCCCCCNC(=O)[C@H]([C@@H](C)CC)n3cc(CCCCCN)nn3)CC2)nc(N2CCN(C(=O)CCCCCCCCCCNC(=O)[C@H](CO)n3cc(CCCCCN)nn3)CC2)n1	PREPL inh 50, IDE cell activ 37 (no result: ASAP1 GAP inh, ARFGAP1 inhibitor) | PREPL inh cf 51
C#CCOCCOCCOCCNc1nc(N2CCN(C(=O)CCCCCCCCCCNC(=O)[C@H]([C@@H](C)CC)n3cc(CCCCCN)nn3)CC2)nc(N2CCN(C(=O)CCCCCCCCCCNC(=O)[C@H]([C@@H](C)CC)n3cc(CCCCN=C(N)N)nn3)CC2)n1	PREPL inh 63, IDE cell activ 51 (no result: ASAP1 GAP inh, ARFGAP1 inhibitor) | PREPL inh cf 57
Cc1ccc(/C=N/N2CCN(Cc3ccccc3)CC2)o1	none
O=C(NCc1ccccc1)C(c1ccc(-c2ccccc2)cc1)N1CCN(C(=O)C2CCCO2)CC1 (configuration not stated)	none (no result: PREPL inh, IDE cell activ, IDE inh)
C#CCOCCOCCOCCNc1nc(N2CCN(C(=O)Cn3cc(CCCN=C(N)N)nn3)CC2)nc(N2CCN(C(=O)[C@H]([C@@H](C)CC)n3cc(CCCCN)nn3)CC2)n1	none
CC(=O)c1ccc(N2CCN(C(=O)Cn3cnc(S(=O)(=O)N4CCCCC4)c3)CC2)cc1	none
O=C(N/N=C/c1ccc2c(c1)OCO2)c1ccc(COc2cccc3cccnc23)cc1	none
COc1ccc(C2=Nn3c(nnc3-c3ccccc3F)SC2)cc1OCC1CC1	PREPL inh 56 | PREPL inh cf inactive
COc1ccc2sc(-c3ccc(N(C)C)cc3)c(C#Cc3cncn3C)c2c1	PREPL inh 46 | PREPL inh cf inactive
CCCc1cc(N2CCCC(C(=O)Nc3cc(Cl)ccc3OC)C2)n2ncnc2n1 (configuration not stated)	none
C#CCOCCOCCOCCNc1nc(N2CCN(C(=O)CCCCCCCCCCNC(=O)Cn3cc(C[C@@H](C)O)nn3)CC2)nc(N2CCN(C(=O)CCCCCCCCCCNC(=O)[C@H](CCCN=C(N)N)n3cc(C[C@@H](C)CC)nn3)CC2)n1	PREPL inh 48, IDE cell activ 35 (no result: ASAP1 GAP inh, ARFGAP1 inhibitor) | PREPL inh cf inactive
CC(=O)N1CCc2c(sc(NC(=O)C3CC3)c2-c2nc3ccccc3s2)C1	none
O=C(C1CCCCC1)N1CCN=C1SCc1cccc([N+](=O)[O-])c1	none
O=C(Nc1ccc(Br)cc1)C1CCN(C(=O)c2ccco2)CC1	none
COc1ccc(C2CCCN2C(=S)Nc2cccc(Cl)c2C)cc1OC (configuration not stated)	PREPL inh 50 | PREPL inh cf inactive
O=c1[nH]c(CN2CCN(c3ccc([N+](=O)[O-])cc3)CC2)nc2ccsc12	PREPL inh 46 | PREPL inh cf inactive
Cc1ccc(S(=O)(=O)c2cc(OC(=O)c3ccco3)ccc2OC(=O)c2ccco2)cc1	PREPL inh 86 | PREPL inh cf 77
CCOc1ccc(Cl)cc1/C=N/NC(=O)c1ccccc1	none
O=C1COc2ccccc2C(c2nc3ccccc3[nH]2)N1Cc1ccccc1 (configuration not stated)	none (no result: PREPL inh, IDE cell activ, IDE inh)
Cc1sc(NC(=O)c2ccccc2)c(C(c2ccc(Cl)cc2)N2CCN(CCO)CC2)c1C (configuration not stated)	PREPL inh 48 | PREPL inh cf inactive
CCCCCCCCN1C(=O)[C@@H](CC(=O)NCc2ccccc2)C[C@@]2(C(=O)OC)C1=C[C@H](C1CCCC1)O[C@@H]2C	none (no result: PREPL inh, IDE cell activ, IDE inh)
CCOc1ccc(-c2cnc(NCc3cccc4ccccc34)n2CCOC)cc1	PREPL inh 47 | PREPL inh cf inactive
CCCCCn1c(=O)c(C(=O)c2ccccc2)nc2ccccc21	none
CC(=O)Oc1cc(O)c2c(=O)c(OC(C)=O)c(-c3ccc(OC(C)=O)c(OC(C)=O)c3)oc2c1	PREPL inh 44 (no result: ASAP1 GAP inh, ARFGAP1 inhibitor) | PREPL inh cf inactive
C#CCOCCOCCOCCNc1nc(N2CCN(C(=O)CCCCCCCCCCNC(=O)[C@H]([C@@H](C)CC)n3cc(CCCCN=C(N)N)nn3)CC2)nc(N2CCN(C(=O)CCCCCCCCCCNC(=O)[C@H](CO)n3cc(CCCCCN)nn3)CC2)n1	PREPL inh 54, IDE cell activ 40 (no result: ASAP1 GAP inh, ARFGAP1 inhibitor) | PREPL inh cf 56
COc1ccc(/C=C2/SC(=O)N(CCC(=O)Nc3ccc(C)cc3)C2=O)cc1OC	none (no result: IDE cell activ)
C#CCOCCOCCOCCNc1nc(N2CCN(C(=O)CCCCCCCCCCNC(=O)Cn3cc(CCCCCN)nn3)CC2)nc(N2CCN(C(=O)CCCCCCCCCCNC(=O)[C@H]([C@@H](C)CC)n3cc(CCCCN=C(N)N)nn3)CC2)n1	PREPL inh 68, IDE cell activ 42 (no result: ASAP1 GAP inh, ARFGAP1 inhibitor) | PREPL inh cf 62
CCCC(=O)N1CCN(c2ccc(NC(=O)c3cc4ccccc4o3)cc2Cl)CC1	PREPL inh 45 | PREPL inh cf inactive
COC(=O)[C@@]12CCCCN1[C@H](c1ccc(-c3ccc(F)cc3)cc1)[C@@H]1C(=O)N(C)C(=O)[C@@H]12	PREPL inh 54 | PREPL inh cf 44
Cc1c(C)c2c(OCC(=O)NCc3ccncc3)cc3c(c2oc1=O)CCC(C)(C)O3	none
COc1ccc(NC(=O)CSc2nc3nc(C)cc(C)c3c(=O)[nH]2)cc1	PREPL inh 45 | PREPL inh cf inactive
O=C(Oc1ccc(OC(=O)c2ccco2)c(S(=O)(=O)c2ccc(Br)cc2)c1)c1ccco1	PREPL inh 94 (no result: ASAP1 GAP inh, ARFGAP1 inhibitor) | PREPL inh cf 93
N#Cc1ccc2c(=O)n(-c3ccccc3)sc2c1	none (no result: PREPL inh, IDE cell activ, IDE inh)
COc1ccc(NC(=O)NCCCN2CCN(c3ccccc3F)CC2)cc1	PREPL inh 49 | PREPL inh cf inactive
Cc1ccc(OCC(=O)N2CCc3ccccc32)cc1	none

High-throughput results: PubChem BioAssay, The Scripps Research Institute Molecular Screening Center
